Test results from ChEMBL document CHEMBL2057069, “Benzoxazole and benzothiazole amides as novel pharmacokinetic enhancers of HIV protease inhibitors” (Bioorg Med Chem Lett, 2012).
Active and inactive are the calls of the source. No cut-off for these calls is given here.

Tests used:
[1] = Apparent permeability across human Caco2 cells at 10 uM at pH 7.4 after 60 mins; assay type: ADME, cell-based; settings: Caco-2, pH 7.4
Summary of the method: (§1)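 Caco-2 monolayers were exposed to compound at 10 µM and sampled after 60 min of incubation, at pH 5.5 or pH 7.4. Apparent permeability was measured in the absorptive and secretory directions, with efflux expressed as the secretory/absorptive ratio.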

[2] = tested on: Canis familiaris; assay: Enhancement of darunavir Cmax in dog at 7.5 mg/kg, po administered 5 mins prior to darunavir co-administration; assay type: ADME, organism-based, Canis lupus familiaris; design: dose 7.5 mg/kg, route oral; settings: in vivo
[3] = Tmax in dog at 10 mg/kg, po administered as single dose; assay type: ADME, organism-based, Canis lupus familiaris; design: dose 10 mg/kg, route oral; settings: in vivo
Summary of the method: (§2)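 Single oral dose of 10 mg/kg given to rats and dogs, n = 3 per species. Plasma Cmax, Tmax, AUC0–∞ and absolute oral bioavailability were derived from the plasma profiles.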

[4] = AUC (0 to infinity) in dog at 7.5 mg/kg, po; assay type: ADME, organism-based, Canis lupus familiaris; design: time infinity, dose 7.5 mg/kg, route oral; settings: plasma
Summary of the method: (§3)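 Drug–drug interaction study in dogs, n = 3. The booster was given orally at 7.5 mg/kg as a PEG400 solution, 5 min before oral darunavir at 30 mg/kg. Darunavir plasma Cmax and AUC0–∞ were measured, with fold increase calculated against darunavir dosed alone.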

[5] = AUC (0 to infinity) in rat at 10 mg/kg, po administered as single dose; assay type: ADME, organism-based; design: time infinity, dose 10 mg/kg, route oral; settings: plasma
[6] = Absolute oral bioavailability in dog at 10 mg/kg administered as single dose; assay type: ADME, organism-based, Canis lupus familiaris; settings: in vivo; summary of the method: as §2
[7] = tested on: Canis familiaris; assay: Enhancement of darunavir AUC (0 to infinity) in dog at 7.5 mg/kg, po administered 5 mins prior to darunavir co-administration; assay type: ADME, organism-based, Canis lupus familiaris; design: dose 7.5 mg/kg, route oral; settings: in vivo
[8] = Cmax in dog at 10 mg/kg, po administered as single dose; assay type: ADME, organism-based, Canis lupus familiaris; design: dose 10 mg/kg, route oral; settings: in vivo; summary of the method: as §2
[9] = Cmax in dog at 7.5 mg/kg, po; assay type: ADME, organism-based, Canis lupus familiaris; design: dose 7.5 mg/kg, route oral; settings: in vivo; summary of the method: as §3
[10] = tested on: Human immunodeficiency virus 1; assay: Antiviral activity against wild type HIV1 3B infected in human MT4 LTR-EGFP cells by EGFP reporter gene assay; assay type: functional, organism-based; settings: Human immunodeficiency virus 1, 3B
[11] = Cmax in rat at 10 mg/kg, po administered as single dose; assay type: ADME, organism-based; design: dose 10 mg/kg, route oral; settings: in vivo; summary of the method: as §2
[12] = Tmax in rat at 10 mg/kg, po administered as single dose; assay type: ADME, organism-based; design: dose 10 mg/kg, route oral; settings: in vivo; summary of the method: as §2
[13] = AUC (0 to infinity) in dog at 10 mg/kg, po administered as single dose; assay type: ADME, organism-based, Canis lupus familiaris; design: time infinity, dose 10 mg/kg, route oral; settings: plasma; summary of the method: as §2
[14] = Absolute oral bioavailability in rat at 10 mg/kg administered as single dose; assay type: ADME, organism-based; settings: in vivo; summary of the method: as §2
[15] = Apparent permeability across human Caco2 cells at 10 uM at pH 5.5 after 60 mins; assay type: ADME, cell-based; settings: Caco-2, pH 5.5; summary of the method: as §1
[16] = Drug metabolism in dog hepatocytes at 2 uM after 2 hrs; assay type: ADME, cell-based, Canis lupus familiaris, Hepatocyte; settings: read-out: Drug metabolism
[17] = Efflux ratio of apparent permeability of the compound from basal to apical to apical to basal side of human Caco2 cells at 10 uM at pH 7.4 after 60 mins; assay type: ADME, cell-based; settings: Caco-2, pH 7.4
Summary of the method: (§4)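 Caco-2 monolayers; test compound at 10 µM; apparent permeability measured in secretory and absorptive directions at pH 5.5 and at pH 7.4, read after 60 min incubation; transport polarity taken as P_secretory/P_absorptive.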

[18] = Efflux ratio of apparent permeability of the compound from basal to apical to apical to basal side of human Caco2 cells at 10 uM at pH 5.5 after 60 mins; assay type: ADME, cell-based; settings: Caco-2, pH 5.5; summary of the method: as §4
[19] = target: Cytochrome P450 3A4 (Homo sapiens, UniProt P08684); assay: Inhibition of CYP3A4 in human liver microsomes using midazolam as substrate after 10 mins by LC/MS/MS analysis
[20] = species: Homo sapiens; assay: Inhibition of P-glycoprotein using taxol as substrate

Chain of Cytochrome P450 3A4 (P08684 whole entry): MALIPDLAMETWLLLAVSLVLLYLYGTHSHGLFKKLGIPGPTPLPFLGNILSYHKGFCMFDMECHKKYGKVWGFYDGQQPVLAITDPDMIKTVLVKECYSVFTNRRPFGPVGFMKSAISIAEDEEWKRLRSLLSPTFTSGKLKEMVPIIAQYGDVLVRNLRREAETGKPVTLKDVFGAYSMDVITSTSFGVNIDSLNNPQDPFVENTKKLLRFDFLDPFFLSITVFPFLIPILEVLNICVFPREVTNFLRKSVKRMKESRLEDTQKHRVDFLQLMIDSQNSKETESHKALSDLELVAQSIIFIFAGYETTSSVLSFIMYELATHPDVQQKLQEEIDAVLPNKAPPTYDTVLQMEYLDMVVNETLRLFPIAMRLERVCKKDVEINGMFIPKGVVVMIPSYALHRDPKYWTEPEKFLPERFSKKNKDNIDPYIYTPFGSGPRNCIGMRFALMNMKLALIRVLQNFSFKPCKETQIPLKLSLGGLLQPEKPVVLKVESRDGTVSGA

Row | Structure (SMILES) | Papp at 1 h, 10 µM [1] [×10⁻⁶ cm/s] | fold change (FC) [2] | Tmax [3] [min] | AUC(0-inf) [4] [ng·h/mL] | AUC(0-inf) [5] [ng·h/mL] | bioavailability [6] [%] | fold change (FC) [7] | Cmax [8] [ng/mL] | Cmax [9] [ng/mL] | EC50 [10] [µM] | Cmax [11] [ng/mL] | Tmax [12] [min] | AUC(0-inf) [13] [ng·h/mL] | bioavailability [14] [%] | Papp at 1 h, 10 µM [15] [×10⁻⁶ cm/s] | metabolised at 2 h, 2 µM [16] [%] | efflux ratio at 1 h, 10 µM [17] | efflux ratio at 1 h, 10 µM [18] | IC50 [19] [µM] | inhibition [20]
1 | CCN(C)c1nc2ccc(C(=O)N(CC(C)C)C[C@@H](O)[C@H](Cc3ccccc3)NC(=O)OCc3cncs3)cc2o1 | 11 | 2 | 30 | 2000 | 970 | 81 | 5 | 1010 | 610 | 71 | 240 | 60 | 2240 | 44 | 10 | – | – | – | – | –
2 | CC(C)CN(C[C@@H](O)[C@H](Cc1ccccc1)NC(=O)OCc1cncs1)C(=O)c1ccc2nc(N)sc2c1 | 1.2 | 1.8 | 60 | 6480 | 10 | 1.37 | 4.7 | 140 | 2300 | 76 | 10 | 30 | 200 | 0.82 | 0.52 | 12 | 22 | 26 | 0.019 | Active
3 | CC(C)CN(C[C@@H](O)[C@H](Cc1ccccc1)NC(=O)OCc1cncs1)C(=O)c1ccc2ncsc2c1 | 9.8 | 2 | 60 | 7070 | 7800 | 97 | 4.8 | 5200 | 2100 | 95 | 2800 | 30 | 2240 | 107 | 11 | – | 3.6 | 2 | 0.023 | –
